Screening data: PubChem BioAssay, several laboratories
This is a sample that favours compounds with a hit; in the whole collection about 1.7% have one here.
MEX-5 binding: C. elegans MEX-5 TCR-2 RNA binding activity | Q9XUB2 | MEX-5/FITC-TCR2 RNA binding, fluorescence polarization; hits give low values | activity score (negative = inhibition of binding), % at 10 µM | 0.38% of 300,000 active | AID 1832;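 active means inhibition past about -25% in most replicates, and total fluorescence under double the plate's negative control median, limit read from the data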
Target sequence (Q9XUB2 whole entry, looked up): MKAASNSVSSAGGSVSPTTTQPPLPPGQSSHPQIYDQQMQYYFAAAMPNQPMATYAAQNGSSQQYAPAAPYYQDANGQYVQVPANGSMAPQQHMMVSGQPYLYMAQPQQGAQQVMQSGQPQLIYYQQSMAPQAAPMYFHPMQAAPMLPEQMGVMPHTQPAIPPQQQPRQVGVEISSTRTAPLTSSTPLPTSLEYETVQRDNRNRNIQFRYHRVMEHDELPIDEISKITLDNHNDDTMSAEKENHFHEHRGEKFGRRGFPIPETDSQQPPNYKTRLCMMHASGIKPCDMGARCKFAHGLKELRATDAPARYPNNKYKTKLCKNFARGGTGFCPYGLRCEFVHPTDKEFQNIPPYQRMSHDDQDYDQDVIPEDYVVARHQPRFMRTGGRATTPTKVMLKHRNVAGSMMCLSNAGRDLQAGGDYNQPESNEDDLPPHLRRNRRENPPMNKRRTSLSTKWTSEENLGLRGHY
EBNA-1 inh: blocks EBNA-1 binding to DNA. AID 1950. EBNA-1 DNA binding, fluorescence polarization. inhibition, % at 14.8 µM. 0.34% of 300,000 active; in the data active means inhibition above about 28%
EBV gp42 block: inhibitors of Epstein-Barr virus glycoprotein 42. 0.42% of 220,000 active. Fluorescence polarization binding assay, mP read-out. inhibition, % (tested at 21.74 µM); in the data active means inhibition above about 50%
ZTA DNA inh: counter-screen for EBNA-1 inhibitors: inhibitors of Epstein-Barr virus ZTA | ZTA-DNA binding, fluorescence polarization | inhibition, % at 11 µM | 0.15% of 320,000 active | AID 2234; in the data active means inhibition above about 33%
core dimer inh: blocks dimerization of HCV core protein. TR-FRET GST/Flag-core106 dimerization, 1536-well. inhibition, % at 5 µM. 0.33% of 300,000 active;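 active means inhibition above the mean of all tested compounds plus 3 SD, set per screening campaign, cut at about 45% in these data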
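System: GST/Flag-tagged HCV core106 proteins. Incubation: compound-protein-antibody incubation 4 h at 22.5 °C. Technique: HTRF with 340 nm excitation, 617/671 nm emission. Medium: KF-containing HEPES buffer, pH 7.45, DTT, CHAPS, BSA. Read-out: inhibition (%) from 671 over 617 nm ratio. Also added: Eu(K)-anti-GST 90 ng/mL plus XL665-anti-Flag 1 µg/mL.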
HCV NS3 hel inh: HCV NS3 helicase inhibition | NS3 helicase DNA unwinding, Cy5 molecular beacon fluorescence | inhibition, % at 10.9 µM | 0.56% of 290,000 active;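 active means inhibition above the mean of all tested compounds plus 3 SD, set per campaign, cut at about 35% in these data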
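Material: hepatitis C virus NS3 helicase domain fragment enzyme; measured by: Cy5 fluorescence, 0 and 60 min reads; control set: DMSO and thioflavine S; incubation: 60 min unwinding reaction at 25 °C after ATP addition; read-out basis: % inhibition from 60/0 min fluorescence ratio, DMSO 0%, thioflavine S 100%; repeats: singlicate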
Zta DNA confirm: EBV ZTA DNA binding inhibition, confirmation | shares compounds with ZTA DNA inh | Zta-ZRE DNA binding, fluorescence polarization | inhibition, % at 11.1 µM | 30% of 320 active;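 active means mean inhibition across triplicate runs above the hit threshold derived for the original primary screen, cut at about 33% in these data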
EBNA1 counter: blocks EBNA-1 DNA binding in ZTA counter-screen | fluorescence polarization | inhibition, % at 14.8 µM | AID 2362 | 320 tested, under 10 active | shares compounds with ZTA DNA inh; call rule not given here
Numbers stand for hits; – = inactive; · = not tested or not shown; + = active, no number.

SMILES	MEX-5 binding	EBNA-1 inh	EBV gp42 block	ZTA DNA inh	core dimer inh	HCV NS3 hel inh	Zta DNA confirm	EBNA1 counter
CCOC(=O)c1c(NC(=O)CSc2n[nH]c(-c3ccco3)n2)sc(C)c1C	–	–	–	–	–	–	·	·
CCOC(=O)C1CCCCN1Cc1ccc(OC)c(OC)c1 (stereo unspecified)	–	–	–	34	–	–	–	–
Cc1ccc(S(=O)(=O)N(C)c2ccccc2C(=O)N2CCCC2)cc1	–	–	·	155	–	–	–	–
CCCC1(c2ccccc2)NC(=O)N(CCN2C(=O)c3ccccc3C2=O)C1=O (stereo unspecified)	–	–	–	–	–	–	·	·
CCOC(=O)C1CN(S(=O)(=O)c2cc(OC)ccc2OC)C1	–	–	·	–	–	–	·	·
CN(C)c1ccc(C(=O)Nc2ccc(CN3CCS(=O)(=O)CC3)cc2)cc1	–	–	–	–	–	–	·	·
Cc1ccc(Nc2ccc(C(F)(F)F)cc2[N+](=O)[O-])cc1	–	–	–	–	–	–	·	·
COCC(=O)Nc1cc(C)cn(Cc2ccccc2Cl)c1=O	–	–	·	–	–	–	·	·
CC(=O)Nc1cccc(NC(=O)COc2ccccc2C)c1	–	–	·	94	–	–	–	–
COc1cccc(C(=O)Nc2cc(C(=O)NCc3ccc(C)cc3)ccc2N2CCC3(CC2)CC(c2cccc(Br)c2)=NO3)c1	·	–	·	–	–	·	·	·
O=C(CN(Cc1ccc(Cl)cc1)C(=O)CNS(=O)(=O)c1ccccc1)NCC1CCCO1 (stereo unspecified)	–	–	·	–	–	–	·	·
CCCCC1(C)NC(=O)N(CC(=O)Nc2ccc(S(=O)(=O)N3CCOCC3)cc2)C1=O (stereo unspecified)	–	–	–	47	–	–	–	–
O=C(N/N=C/c1ccc([N+](=O)[O-])o1)c1cn(-c2ccccc2)nc1-c1ccccc1	–	–	–	–	–	–	·	·
COc1ccc(Cn2c(N)c(S(=O)(=O)c3cccs3)c3nc4ccccc4nc32)cc1	–	–	–	35	–	–	–	–
CCOC(=O)NN1C(=O)c2ccccc2NC1c1ccc(N(C)C)cc1 (stereo unspecified)	–	–	–	33	–	–	–	–
COc1ccccc1N(C)S(=O)(=O)c1ccc(C(=O)Nc2ccncc2)cc1	–	–	·	–	–	·	·	·
COc1ccc(C2=NN(C(C#N)c3ccc(OC)cc3)C(c3ccccc3)C2)cc1 (stereo unspecified)	–	–	–	35	–	–	–	–
COCCNCc1ccccc1[N+](=O)[O-]	·	–	·	–	–	·	·	·
CCOC(=O)c1ccc(NC(=O)CCc2nc(-c3ccc(C)cc3)no2)cc1	–	–	–	35	–	–	–	–
CCn1ccc(C(=O)NC2C(=O)N3C(C(=O)O)=C(C)CSC23)n1 (stereo unspecified)	·	–	–	–	–	–	·	·
OCCN(CCO)CC(O)Cn1c2ccccc2c2ccccc21 (stereo unspecified)	–	–	–	61	–	–	–	–
CCOC(=O)C1(C)NC(c2cccc(C)c2)C2C(=O)N(c3ccccc3)C(=O)C21 (stereo unspecified)	–	–	·	+	–	–	–	–
CCc1ccc2nc3c(c(C(=O)O)c2c1)CCC3	–	–	–	–	–	–	·	·
COc1ccc(C)cc1NC(=O)c1cc(S(=O)(=O)N2CCCCC2)ccc1N1CCOCC1	·	·	·	–	·	·	·	·
CC(C)OC(=O)c1cc(NC(=S)Nc2ccc([N+](=O)[O-])cc2)cc(C(=O)OC(C)C)c1	–	–	–	52	–	–	–	–
CC1(C)CC(=O)C=C(c2ccc(-c3ccccc3)cc2)C1	·	·	·	48	·	·	–	–
Cc1ccc2sc(NC(=O)CSc3nc(C)cc(C)c3C#N)nc2c1	–	–	–	38	–	–	–	–
COC(=O)c1cc(Br)c(N)cc1OC	–	–	–	–	–	–	·	·
COC/C=C/C1=CC2=CC(=O)C(C)(OC(=O)c3cnc4ccccc4n3)C(=O)C2=CO1 (stereo unspecified)	-42	–	·	40	–	·	–	–
Cc1cc(Nc2cccc(F)c2)n2nc(C)nc2n1	–	–	–	107	–	–	–	–
